Measured values gathered from unrelated publications.
Protocols differ between the studies behind these lines.
Target: Glycogen synthase kinase-3 beta (GSK3B, Homo sapiens, UniProt P49841)

SMILES	read-out	mode	technique	concentration	endpoint	result
CN(C)c1ncnc(-c2ccc3nc(Nc4cc(CN5CCN(C(=O)CC(F)(F)F)CC5)ccn4)[nH]c3c2)c1Cl	cell-free assay		competition with immobilised ligand	1 µM	remaining binding	100%
CCCOc1ccc(OC)c(F)c1C(=O)c1ccc(C(=O)N[C@@H]2CNC[C@H]2NC(=O)c2ccc3[nH]ncc3c2)cc1	enzyme activity	inhibitor		10 µM	remaining activity	67%
O=C(O)c1cn(C2CC2)c2cc(N3CCNCC3)c(F)cc2c1=O	enzyme activity	inhibitor	ADP detection	100 µM	inhibition	18.7%
COc1cc(Nc2cnc(C#N)c(O[C@H](C)CN(C)C)n2)ncc1-c1cnn(C)c1	enzyme activity	inhibitor	radiometric	10 µM	remaining activity	52%
C[C@@H]1CN(c2cc(-c3n[nH]c4ccc(OC5(C)CC5)cc34)ncn2)C[C@H](C)O1	cell-free assay		competition with immobilised ligand	0.1 µM	remaining binding	90%
COc1cc(Cl)c(C(=O)N[C@@H](CN[C@H]2CC[C@@H](N)CC2)Cc2ccc(C#N)cc2)cc1-c1ccc(CN[C@H](C)c2ccc(C)cc2)o1	enzyme activity	inhibitor		1 µM	remaining activity	101%
Cc1cc(NC(=O)c2cccc3cc(-c4cccc5[nH]nc(N)c45)ccc23)ccc1F	enzyme activity	inhibitor		0.1 µM	activity vs control	85%
CC(C)(O)[C@H]1CC[C@H](Nc2ccc3ncc(-c4cccc(C(F)(F)F)c4)n3n2)CC1	enzyme activity	inhibitor		1 µM	remaining activity	81.6%
Cc1sc(C(=O)NC2COC2)cc1-n1cc(NC(=O)Nc2c(F)cccc2Cl)cn1	enzyme activity	inhibitor		10 µM	remaining activity	94.9%
C[C@@H]1CN(c2cc(-c3nn(C)c4ccc(OC5(C)CC5)cc34)ncn2)C[C@H](C)O1	cell-free assay		competition with immobilised ligand	1 µM	remaining binding	91%
O=C1NC(=O)c2cc(Nc3ccc(F)cc3)c(Nc3ccc(F)cc3)cc21	cell-free assay			0.5 µM	remaining signal	89.2%
Cc1ccc(C(=O)Nc2ccc(CN3CCN(C)CC3)c(C(F)(F)F)c2)cc1C#Cc1cnc2cccnn12	enzyme activity	inhibitor		23.5 nM	remaining activity	92%
OCc1ccccn1	enzyme activity	inhibitor	ADP detection	100 µM	inhibition	4.4%
O=C(O)[C@H]1[C@H](Cn2nnc3ccccc3c2=O)CC[C@@H]1C(=O)c1ccc(OCCC2CCOCC2)cc1	cell-free assay		competition with immobilised ligand	1 µM	remaining binding	100%
Oc1cccc(-c2nc(N3CCOCC3)c3oc4ncccc4c3n2)c1	enzyme activity	inhibitor		10 µM	remaining activity	48%
CN1CCOC(c2ccccc2)c2ccccc2C1 (stereo not shown)	enzyme activity	inhibitor	ADP detection	100 µM	inhibition	12.9%
Cn1sc(=O)n(Cc2ccccc2)c1=O	cell-free assay			0.5 µM	remaining signal	114%
CS(=O)(=O)c1cc(C2(NC(=O)c3cncc4c3cnn4-c3ccc(F)cc3)CC2)ccn1	cell-free assay		competition with immobilised ligand	1 µM	remaining binding	85%
CC(C)c1ccc(NC(=O)c2cccs2)c(-c2nc3ccccc3[nH]c2=O)c1	enzyme activity	inhibitor		1 µM	activity vs control	128%

SMILES	read-out	mode	technique	concentration	endpoint	result
CCC(=O)N[C@@H]1CC[C@H](C(=O)N(C)c2ccc(-c3nc4ccccc4o3)cc2)C1	cell-free assay		competition with immobilised ligand	1 µM	remaining binding	96%
CNC(=O)c1cc(Oc2ccc(NC(=O)Nc3ccc(Cl)c(C(F)(F)F)c3)cc2)ccn1	cell-free assay			0.5 µM	remaining signal	101%
FC(F)(F)Oc1cccc(-c2cnc3ccc(-c4ccncc4)nn23)c1	enzyme activity	inhibitor	radiometric	5 µM	activity vs control	98%
FC(F)c1nc2ccccc2n1-c1nc(N2CCOCC2)nc(N2CCOCC2)n1	enzyme activity	inhibitor		10 µM	remaining activity	79%
Cc1cnc(C(=O)NCCc2ccc(S(=O)(=O)NC(=O)NC3CCCCC3)cc2)cn1	enzyme activity	inhibitor	ADP detection	100 µM	inhibition	45.4%
Cc1ccc(C(=O)NCc2ccsc2)cc1C#Cc1cn(C(C)C)c2ncnc(N)c12	enzyme activity	inhibitor		1 µM	activity vs control	102%
O=c1c2ccccc2[nH]c(=S)n1CCN1CCC(=C(c2ccc(F)cc2)c2ccc(F)cc2)CC1	enzyme activity	inhibitor		0.5 µM	remaining activity	112%
O=C(O)c1cc(-c2ccc(F)cc2F)ccc1O	enzyme activity	inhibitor	ADP detection	100 µM	inhibition	38.6%
O=C1Nc2ccc(Cl)cc2C1=Cc1cc(Cl)c(O)c(Cl)c1	cell-free assay			0.5 µM	remaining signal	80.8%
Cc1cccc(C)c1NC(=O)c1ccccc1C(=O)O	enzyme activity	inhibitor	ADP detection	100 µM	inhibition	18.9%
Cc1nc(C2CCN(C(=O)c3ccc(OC(F)(F)F)cc3N)CC2)c2ncc(N3CCN(C)CC3)cc2n1	cell-free assay		competition with immobilised ligand	1 µM	remaining binding	100%
Cc1cc(NS(=O)(=O)c2ccc(N)cc2)nc(C)n1	enzyme activity	inhibitor	ADP detection	100 µM	inhibition	11.7%
O=C1c2ccccc2-c2n[nH]c3cccc1c23	enzyme activity	inhibitor		0.5 µM	activity vs control	86.8%
COc1cccc(CNC(=O)c2nc3scc(COCc4ccc(C(=O)O)cc4)c3c(=O)[nH]2)c1	cell-free assay		competition with immobilised ligand	1 µM	remaining binding	62.6%
CC(C)n1cnc2c(Nc3cccc(Cl)c3)nc(NCCO)nc21	cell-free assay			0.5 µM	remaining signal	96%
Cc1ccc(NC(=O)c2ccc(C)c(C(F)(F)F)c2)cc1C#Cc1nn(C2CCC(O)CC2)c2ncnc(N)c12 (stereo not shown)	cell-free assay			10 µM	remaining signal	26%
Nc1cccc(-c2cc3c(Oc4cccc(O)c4)ncnc3[nH]2)c1	cell-free assay			0.5 µM	remaining signal	48.1%
N#C[C@@H]1C[C@@H]2C[C@@H]2N1C(=O)[C@@H](N)C12CC3CC(CC(O)(C3)C1)C2	enzyme activity	inhibitor	ADP detection	100 µM	inhibition	8.2%
